# Source: PubChem BioAssay (several laboratories)
# The list is not random: actives were taken first. Their share in the collection is about 5.6%.
# MPTP inh: mitochondrial permeability transition pore inhibitors, primary screen, biochemical, isolated mouse mitochondria, absorbance; Ca2+ swelling absorbance, 30 min; inhibition, % at 10 µM; hit rate 1.4% among 360,000; AID 602449, 2012;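 active = inhibition of 50% or more, scaled per plate between neutral and stimulator controls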
# CHOP inhibitor: inhibitors of CHOP promoter induction, primary screen, cell-based, unfolded protein response, luciferase reporter | CHO-K1 CHOP-promoter luciferase, tunicamycin-induced, 15-18 h | inhibition, % at 10 µM | hit rate 3.8% among 220,000 | AID 2732, 2010;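 active = compounds that reduced the stress-induced luciferase reporter signal by more than about 70% of percent inhibition, limit read from the data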
# XBP1 UPR activ: activators of adaptive XBP1 UPR arm, primary screen, cell-based, CHO-XBP1 luciferase reporter, luminescence, uHTS | IRE1-XBP1 UPR activation; percent of tunicamycin response, DMSO as zero | activation, % at 20 µM | hit rate 0.33% among 330,000 | AID 463104, 2010;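 active = versus positive control, 20 µM dose yields 30% or more activation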
#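 Test system: CHO-XBP1 luciferase reporter cells | Buffer or medium: Serum-containing F12 medium, 10% FBS | Schedule: 6 h compound exposure at 37 °C, 5% CO2 | Detection: Steady-Glo luciferase glow luminescence, 10 min after reagent addition | Read-out basis: Activation, % of tunicamycin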
# NR3A LBD binder: binders of NR3A ligand-binding domain, primary screen, biophysical, differential scanning fluorimetry, uHTS. NR3A LBD differential scanning fluorimetry, Tm shift; 0% = protein alone, 100% = glycine-bound protein. AID 1259313, 2017. Tm shift relative to glycine control, % at 25 µM. hit rate 2.5% among 340,000. Glutamate receptor ionotropic, NMDA 3A (GRIN3A) ligand-binding domain;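 active = melting temperature shift of at least 10% of the positive control shift, at one fixed dose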
# UPR CHOP act: activators of apoptotic CHOP UPR arm, primary screen, cell-based, CHO-CHOP luciferase reporter, luminescence, uHTS | UPR activation; percent of tunicamycin response over DMSO baseline | activation, % at 10 µM | hit rate 0.34% among 330,000 | AID 449763, 2010;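 active = at 10 µM dose, activation of 40% or more, normalized to positive control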
#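 Dosing – one dose, 10 µM in 0.5% DMSO · System – CHO-CHOP cells, stable luciferase reporter of PERK-eIF2a-CHOP signalling · Input – 500 cells/well · Control set – tunicamycin 10 µg/mL final as positive, DMSO-only wells as negative · Timing – 6 h compound treatment, 37 °C · Measure – % activation vs tunicamycin · Technique – luminescence read with Steady-Glo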
# aDG glyco up: activators of alpha-DG glycosylation, primary screen, uHTS, Pro5-aDG cells, AlphaScreen. AID 624168, 2012. activation, % at 10 µM. alpha-DG glycosylation AlphaScreen (IIH6); 0% Pro5, 100% B10-LARGE cell signal. hit rate 0.22% among 360,000;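 active = activation of at least 8% versus controls, or a plate z-score of at least 8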;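 also: Pro5 are CHO cells carrying HIG-tagged alpha-DG that lacks glycosylation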
# Numbers stand for hits; 0 = inactive; - = no result shown.
SMILES,MPTP inh,CHOP inhibitor,XBP1 UPR activ,NR3A LBD binder,UPR CHOP act,aDG glyco up
Cc1ccc(-c2nc3ccccc3s2)cc1NC(=S)NC(=O)/C=C/c1ccco1,0,0,0,0,0,0
CC(C)(C)NC(=O)C(c1ccc(-c2ccccc2)cc1)N(C[C@H]1CC[C@@H]([C@@H]2CC[C@H](CO)O2)O1)C(=O)c1ccc(C(C)(C)C)cc1 (stereo not given in full),0,-,0,0,0,0
CCc1nn(CC(=O)NCCC2=CCCCC2)c(=O)c2cc3cc(F)ccc3n12,0,-,0,0,0,0
CCOc1ccc(-n2nnc3c(=O)n(CC(=O)N4CCCc5ccccc54)cnc32)cc1,0,0,0,15,0,0
CCc1nnc(NC(=O)CSc2nc(-c3ccccc3)cc(-c3ccc(F)cc3)c2C#N)s1,0,83.6,0,0,0,0
Cc1noc(C)c1NC(=O)N(C)C[C@H]1Oc2c(NC(=O)C3CC3)cccc2C(=O)N([C@H](C)CO)C[C@@H]1C,0,-,0,0,0,0
Cc1ccc(NC(=O)CC2Nc3ccccc3NC2=O)cc1Cl (stereo not given),0,-,-,10,-,0
O=C(CSc1nc2ccccc2o1)N1c2ccccc2Sc2ccc(C(F)(F)F)cc21,0,0,0,12,0,0
CC(C)=C[C@H]1C[C@H](C)[C@H]2CC[C@H](C)c3c(O[C@@H]4OC[C@@H](O)[C@H](O)C4O)c(O)c(C)c1c32 (stereo not given in full),0,-,0,29,0,0
O=C(NC1CCCC1)C(c1ccccc1)n1c(Cc2cc(F)cc(F)c2)nc2ccccc21 (stereo not given),0,-,-,-,-,0
CC(=O)Nc1ccc(CCc2nc3ccccc3[nH]2)cc1,0,-,0,0,0,0
O=C(/C=C/c1ccc(OC(F)F)cc1)Nc1cccc(S(=O)(=O)N2CCOCC2)c1,0,-,0,20,0,0
CCN(CC)C(=O)C1=C(C)N(Cc2ccc(OC)cc2)C(=O)C(CC(=O)NC(c2ccccc2)c2ccccc2)C1 (stereo not given),0,-,-,-,-,0
CC(=O)Nc1ccc2nc(NC(=O)CCc3ccccc3)sc2c1,0,0,0,22,0,0
O=C(/C=C/c1cccc(F)c1)Nc1ccc(S(=O)(=O)N2CCOCC2)cc1,0,-,0,37,0,0
COc1cc(NC(=S)NCCc2c[nH]c3ccccc23)c(OC)cc1Cl,0,0,0,36.0,0,0
CSc1ccc(CN2CCC(C)(Oc3ccc(F)cc3)C2)cc1 (stereo not given),0,-,-,-,-,0
CN1CCN(C(=O)c2ccc(-c3ccc(F)c(F)c3)c3ccoc23)CC1,0,-,-,-,-,0
COc1ccc(C)cc1NC(=O)CN1CCN(CC(=O)Nc2ccccc2F)CC1,0,79,0,0,0,0
CCN(CC)C(=O)c1ccc(Oc2ccc([N+](=O)[O-])cc2Cl)cc1,0,0,0,0,0,0
C=CCNC(=S)N1CCC(C(=O)c2ccc(Cl)cc2)CC1,0,-,0,0,0,0
CCc1nc2sc3c(c2c(=O)n1N)CC(C)(C)OC3,0,0,0,0,0,0
CC(=O)c1c(C)[nH]c(C(=O)CN2CCN(S(=O)(=O)c3ccccc3F)CC2)c1C,0,-,0,0,0,0
S=C(Sc1ccc(Cl)cc1)Sc1ccc(Cl)cc1,-,106,0,-,0,-
COc1ccc2oc(=Nc3ccccc3)c(-c3nc4ccccc4[nH]3)cc2c1,0,86,0,0,0,0
SMILES,MPTP inh,CHOP inhibitor,XBP1 UPR activ,NR3A LBD binder,UPR CHOP act,aDG glyco up
COc1cccc(CC(NC(C)=O)C(=O)NC2CCN(S(=O)(=O)c3ccc(NC(C)=O)cc3)CC2)c1 (stereo not given),0,0,0,0,0,0
Cc1cc2c(cc1C)NC(C)CC(=O)N2 (stereo not given),0,-,-,0,-,0
CC(C)C(=O)Nc1ccc(NC(=S)NC(=O)c2cc3ccccc3o2)cc1,0,0,0,17,0,0
Cc1ccc(/C=C2/SC(=S)N(CCCC(=O)Nc3ccc(O)cc3)C2=O)cc1,0,94,0,0,0,0
COc1cc2c(cc1NC(=O)CSc1nc3cc(Cl)ccc3s1)oc1ccccc12,0,0,0,32,0,0
NC(=O)N/N=C/c1cn(-c2ccccc2)nc1-c1cccs1,0,0,0,0,0,0
CCOc1ccc2nc(NC(=O)C34CC5CC(CC(NC(C)=O)(C5)C3)C4)sc2c1,0,-,0,0,0,0
O=C(Nc1ccc(F)cc1)c1ccc(COc2ccccc2)cc1,0,0,0,0,0,0
O=[N+]([O-])c1ccc(/C=N/Nc2ccnc3cc(Cl)ccc23)o1,0,-,0,17,0,0
CCCc1nc2oc3c(OC)ncnc3c2c2c1COC(C)(C)C2,0,82,0,0,0,0
Cc1ccc(S(=O)(=O)c2c(C)nn(-c3ccccc3)c2OC(=O)c2ccco2)cc1,0,102.8,0,0,0,0
Cc1cc(C(=O)OCC(=O)N2CCc3ccccc32)c(C)o1,0,82,0,0,0,0
CN1CCC(NC(=O)Nc2cccc(C(F)(F)F)c2)CC1,0,0,0,0,0,0
O=C(O)c1ccc(/C=N/N2CCN(C3c4ccccc4-c4ccccc43)CC2)cc1,0,0,0,0,0,0
Nc1nc2ccc(Cl)cc2cc1C(=O)NCc1ccc(Oc2ccccc2)cc1,0,-,-,-,-,0
Oc1ccc(Br)cc1/C=N/N1CCCCC1,0,0,0,0,0,0
Cc1cccc(-c2cc3nc4c(c(N5CCOCC5)n3n2)CCCC4)c1,0,0,0,0,0,0
CSc1nsc2nc(=O)c(/C=C3\C(C)=Nc4ccc(C)cc43)c(N)n12,0,0,0,21,0,0
C/C(CC(=O)Nc1cccc(Br)c1)=N\NC(=O)c1ccc(O)cc1O,0,-,0,0,0,0
CC(=O)Nc1cccc(Oc2nc(NCCN(C)C)nc3ccsc23)c1,0,-,-,-,-,0
Cc1ccc(-n2c(SCC(=O)N/N=C/c3c(C)nn(-c4ccccc4)c3C)nc3ccccc3c2=O)cc1,0,0,0,0,0,0
O=C(Nc1cc(C(F)(F)F)ccc1N1CCOCC1)c1ccc(F)cc1,0,0,0,0,0,0
Cc1cccc2sc(NC(=O)c3ccc(NS(=O)(=O)c4cccs4)cc3)nc12,0,0,0,35.8,0,0
Cc1ccc(Cl)cc1N1CCN(C(=O)C2CCN(S(=O)(=O)c3cccnc3)CC2)CC1,0,0,0,0,0,7.5
COc1cc(C(=O)NC(=S)Nc2ccc(N3CCCC3)cc2)cc(OC)c1OC,0,75,0,0,0,0
CCOC(=O)N1CCN(C(=O)CSc2ccc(-c3cccc(OC)c3)nn2)CC1,0,77,0,0,0,0
CSc1ccccc1NC(=O)CN(Cc1ccccc1)S(C)(=O)=O,0,0,0,0,0,0
